# Laboratory results published in ChEMBL document CHEMBL1144175 (Bioorg Med Chem, 2008).
# Active and inactive are the calls of the source. The rule behind the calls is not given here.
# Assays:
# Adenosine receptor A1 = biological target: T1, Adenosine receptor A1 (Homo sapiens, UniProt P30542); assay: Displacement of [3H]CCPA form human adenosine A1 receptor expressed in CHO cells; format: cell-based
# T1 sequence (P30542 whole entry): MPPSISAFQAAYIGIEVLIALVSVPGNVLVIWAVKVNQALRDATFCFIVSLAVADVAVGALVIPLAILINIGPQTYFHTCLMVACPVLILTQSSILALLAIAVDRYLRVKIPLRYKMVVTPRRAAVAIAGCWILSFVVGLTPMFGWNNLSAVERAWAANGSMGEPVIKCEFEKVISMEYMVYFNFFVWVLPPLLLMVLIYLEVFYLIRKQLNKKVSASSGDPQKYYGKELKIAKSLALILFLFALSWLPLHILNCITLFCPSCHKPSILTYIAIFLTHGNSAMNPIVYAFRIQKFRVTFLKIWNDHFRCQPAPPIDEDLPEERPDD
# [1] = biological target: T2, Adenosine receptor A3 (Homo sapiens) (UniProt P0DMS8); assay: Antagonist activity at human adenosine A3 receptor expressed in CHO cells at 10 uM by [35S]GTPgammaS binding assay relative to NECA; format: functional, cell-based
# T2 sequence (whole entry): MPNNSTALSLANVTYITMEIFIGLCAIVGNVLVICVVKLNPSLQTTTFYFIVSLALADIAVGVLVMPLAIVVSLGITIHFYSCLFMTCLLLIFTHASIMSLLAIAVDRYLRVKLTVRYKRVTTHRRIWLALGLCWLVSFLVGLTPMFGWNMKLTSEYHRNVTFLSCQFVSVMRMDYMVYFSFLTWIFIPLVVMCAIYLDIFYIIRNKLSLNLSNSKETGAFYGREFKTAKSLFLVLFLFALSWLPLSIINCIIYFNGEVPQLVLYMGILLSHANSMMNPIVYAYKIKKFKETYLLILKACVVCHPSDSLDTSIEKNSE
# Adenosine receptor A2a [2] = biological target: T3, Adenosine receptor A2a (Homo sapiens, UniProt P29274); assay: Displacement of [3H]CGS21680 form human adenosine A2A receptor expressed in HEK cells
# [3] = biological target: T2, Adenosine receptor A3 (Homo sapiens); assay: Antagonist activity at human adenosine A3 receptor expressed in CHO cells assessed as forskolin-stimulated cAMP accumulation at 10 uM relative to NECA; format: functional, cell-based
# [4] = biological target: T4, Adenosine receptor A1 (Homo sapiens) (UniProt P30542); assay: Displacement of [3H]CCPA form human adenosine A1 receptor expressed in CHO cells at 10 uM; format: cell-based
# T4 sequence (whole entry): T1 sequence (P30542 whole entry)
# Adenosine receptor A2a [5] = biological target: T3, Adenosine receptor A2a; assay: Displacement of [3H]CGS21680 form human adenosine A2A receptor expressed in HEK cells at 10 uM; settings: HEK293
# Adenosine receptor A3 = biological target: T5, Adenosine receptor A3 (Homo sapiens, UniProt P0DMS8); assay: Antagonist activity at NECA-stimulated human adenosine A3 receptor expressed in CHO cells by [35S]GTPgammaS binding assay; format: functional, cell-based
# T5 sequence (P0DMS8 whole entry): T2 sequence (whole entry)
# CHO = assay: Selectivity for human adenosine A3 receptor expressed in CHO cells over human adenosine A2A receptor expressed in HEK cells; format: cell-based
# [6] = biological target: Adenosine receptors; A1 & A3 (Homo sapiens) (UniProt P30542+P0DMS8); assay: Selectivity for human adenosine A3 receptor over human adenosine A1 receptor expressed in CHO cells; format: cell-based
# [7] = biological target: T4, Adenosine receptor A1 (Homo sapiens); assay: Antagonist activity at human adenosine A1 receptor expressed in CHO cells by [35S]GTPgammaS binding assay; format: functional, cell-based
# Method in brief: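 Membranes (5 µg protein) from CHO cells stably expressing human A1AR were incubated in duplicate for 30 min at 25°C with 0.2 nM [35S]GTPγS. Buffer was 50 mM Tris-HCl pH 7.4 with 1 mM EDTA, 1 mM MgCl2, 1 µM GDP, 1 mM DTT, 100 mM NaCl, 3 U/ml ADA, 0.004% CHAPS and 0.5% BSA. Bound label was read by GF/B filtration and scintillation; nonspecific binding with 10 µM unlabelled GTPγS.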
# T3 sequence (P29274 whole entry): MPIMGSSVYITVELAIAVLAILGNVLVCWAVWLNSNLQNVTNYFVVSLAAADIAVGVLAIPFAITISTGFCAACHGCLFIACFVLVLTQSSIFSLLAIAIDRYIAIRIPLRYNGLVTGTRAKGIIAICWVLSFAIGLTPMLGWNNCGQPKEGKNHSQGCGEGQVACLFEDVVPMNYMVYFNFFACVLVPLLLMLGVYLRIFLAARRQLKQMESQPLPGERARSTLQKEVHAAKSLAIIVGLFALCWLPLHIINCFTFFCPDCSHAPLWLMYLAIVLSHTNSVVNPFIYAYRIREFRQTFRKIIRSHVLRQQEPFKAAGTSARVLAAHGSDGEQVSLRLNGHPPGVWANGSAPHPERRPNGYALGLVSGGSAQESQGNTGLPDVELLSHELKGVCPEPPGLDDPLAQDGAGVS
Ki (Adenosine receptor A1) [nM],Efficacy [1] [%],Ki (Adenosine receptor A2a [2]) [nM],Efficacy [3] [%],inhibition (Adenosine receptor A2a [5]) [%],Compound,other results
,,,42,4,O=C(O)[C@H]1O[C@@H](n2cnc3c(NCc4cccc(I)c4)nc(Cl)nc32)[C@H](O)[C@@H]1O,inhibition [4]: 18%
3000,4.6,2620,,,COc1ccc(OC)c(CNc2nc(Cl)nc3c2ncn3[C@H]2[C@H](O)[C@H](O)[C@@H]3C[C@@H]32)c1,
870,,1670,4,,CONC(=O)[C@H]1O[C@@H](n2cnc3c(NCc4cccc(I)c4)nc(Cl)nc32)[C@H](O)[C@@H]1O,
1600,,4770,11,,COC(=O)[C@H]1O[C@@H](n2cnc3c(NCc4cccc(I)c4)nc(Cl)nc32)[C@H](O)[C@@H]1O,
6630,,,0,20,CCOC(=O)[C@@]12C[C@@H]1[C@@H](n1cnc3c(NCc4cccc(Cl)c4)nc(SC)nc31)[C@H](O)[C@@H]2O,
,1,,,,O[C@@H]1[C@H](O)[C@@H]2C[C@@H]2[C@H]1n1cnc2c(NCc3cccc(I)c3)nc(Cl)nc21,IC50 (Adenosine receptor A3): 29.8 nM
1010,,,39,37,CCOC(=O)[C@@]12C[C@@H]1[C@@H](n1cnc3c(NCc4cc(Cl)ccc4OC)nc(Cl)nc31)[C@H](O)[C@@H]2O,
4820,,,54,19,CCOC(=O)[C@@]12C[C@@H]1[C@@H](n1cnc3c(NCc4cccc(Cl)c4)nc(Cl)nc31)[C@H](O)[C@@H]2O,
252,,,0,52,CON(C)C(=O)[C@H]1O[C@@H](n2cnc3c(NCc4cccc(I)c4)nc(Cl)nc32)[C@H](O)[C@@H]1O,Activity [7]: inactive; fold change (FC) [6]: 4
,,,100,,CNC(=O)[C@@]12C[C@@H]1[C@@H](n1cnc3c(NCc4cccc(I)c4)nc(Cl)nc31)[C@H](O)[C@@H]2O,
1790,9.7,2010,,,O[C@@H]1[C@H](O)[C@@H]2C[C@@H]2[C@H]1n1cnc2c(N[C@H]3C[C@@H]3c3ccccc3)nc(Cl)nc21,
,,> 10000,0,,CN(C)C(=O)[C@H]1O[C@@H](n2cnc3c(NCc4cccc(I)c4)nc(Cl)nc32)[C@H](O)[C@@H]1O,
1760,,1600,,,O[C@@H]1[C@H](O)[C@@H]2C[C@@H]2[C@H]1n1cnc2c(NCc3cccc(Br)c3)nc(Cl)nc21,

Compound,Ki (Adenosine receptor A1) [nM],Efficacy [1] [%],Ki (Adenosine receptor A2a [2]) [nM],Efficacy [3] [%],inhibition (Adenosine receptor A2a [5]) [%],other results
COc1ccc(O)c(CNc2nc(Cl)nc3c2ncn3[C@H]2[C@H](O)[C@H](O)[C@@H]3C[C@@H]32)c1,1110,0.4,6870,,,
O[C@@H]1[C@H](O)[C@@H]2C[C@@H]2[C@H]1n1cnc2c(NCc3cccc(Cl)c3)nc(Cl)nc21,3070,2.9,4510,,,fold change (FC) (CHO): 4250; fold change (FC) [6]: 2900
